Source: ChEMBL document CHEMBL3352380, “Development of benzo[d]oxazol-2(3H)-ones derivatives as novel inhibitors of Mycobacterium tuberculosis InhA” (Bioorg Med Chem, 2014)
In brackets after ≈: the same amount, converted by molar mass.

Columns and labels:
[1] = tested on: Mycobacterium tuberculosis; assay: Antimicrobial activity against Mycobacterium tuberculosis H37Rv ATCC 27294 after 28 days by two-fold agar dilution method in presence of piperine; type: functional; details: H37Rv ATCC 27294, 672 h
In short: (§1)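 Two-fold serial dilutions in Middlebrook 7H11 agar with OADC supplement, final 50 to 0.78 µg/mL. Inoculum from fresh 7H11/OADC slants, adjusted to 1 mg/mL wet weight in 0.05% Tween 80 saline and diluted 10^-2 (~10^7 cfu/mL), spotted onto drug-containing agar tubes. Incubated at 37 °C; MIC is the lowest concentration inhibiting growth, read at 28 days.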

[2] = Cytotoxicity against mouse RAW264.7 cells at 50 uM after 72 hrs by MTT assay; type: cell-based; details: read-out: INH
In short: (§2)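 RAW 264.7 macrophages exposed to compound for 72 h. Viability read as MTT conversion to formazan with a non-radioactive cell proliferation kit, reported as percentage growth inhibition.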

[3] = Cytotoxicity against mouse RAW264.7 cells at 100 uM after 72 hrs by MTT assay; type: cell-based; details: read-out: INH; in short: as §2
[4] = molecular target: T1, Enoyl-[acyl-carrier-protein] reductase [NADH] (Mycobacterium tuberculosis) (UniProt P9WGR1); assay: Inhibition of Mycobacterium tuberculosis recombinant His6-tagged InhA expressed in Escherichia coli BL21(DE3) using 2-trans-decenoyl-CoA as substrate at 10 uM incubated for 2 hrs prior to substrate addition by spectrophotometry
T1 sequence (whole entry): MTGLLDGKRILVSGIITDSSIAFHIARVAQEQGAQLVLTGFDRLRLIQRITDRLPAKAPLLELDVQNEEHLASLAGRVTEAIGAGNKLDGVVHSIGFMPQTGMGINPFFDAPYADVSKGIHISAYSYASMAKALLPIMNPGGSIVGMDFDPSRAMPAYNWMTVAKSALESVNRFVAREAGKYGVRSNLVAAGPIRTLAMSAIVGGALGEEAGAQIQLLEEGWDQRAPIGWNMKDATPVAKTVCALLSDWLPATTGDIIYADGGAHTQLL
In short: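 His6-InhA expressed in E. coli BL21(DE3) with 0.1 mM IPTG at 18 °C and purified on Ni-NTA. 70 nM enzyme pre-incubated 2 h with inhibitor at 10 µM in 30 mM PIPES, 150 mM NaCl, pH 6.8, 0.5% DMSO, 25 °C. Reaction started with DD-CoA plus NADH and followed at 340 nm. Initial velocity compared with a no-ligand control; triplicate.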

[5] = tested on: Mycobacterium tuberculosis; assay: Antimicrobial activity against Mycobacterium tuberculosis H37Rv ATCC 27294 after 28 days by two-fold agar dilution method; type: functional; details: H37Rv ATCC 27294, 672 h; in short: as §1
[6] = tested on: Mycobacterium tuberculosis; assay: Antimicrobial activity against Mycobacterium tuberculosis H37Rv ATCC 27294 after 28 days by two-fold agar dilution method in presence of verapamil; type: functional; details: H37Rv ATCC 27294, 672 h; in short: as §1
[7] = molecular target: T1, Enoyl-[acyl-carrier-protein] reductase [NADH] (Mycobacterium tuberculosis)
[8] = molecular target: T2, Enoyl-[acyl-carrier-protein] reductase [NADH] (Mycobacterium tuberculosis, UniProt P9WGR1); assay: Inhibition of Mycobacterium tuberculosis recombinant His6-tagged InhA expressed in Escherichia coli BL21(DE3) using 2-trans-decenoyl-CoA as substrate incubated for 2 hrs prior to substrate addition by spectrophotometry
T2 sequence (P9WGR1 whole entry): T1 sequence (whole entry)

Row | Compound | MIC [1] | cytotoxicity at 72 h, 50 µM [2] | cytotoxicity at 72 h, 100 µM [3] | inhibition [4] | MIC [5] | MIC [6] | Tm [7] | IC50 [8]
1 | O=C(Cn1c(=O)oc2ccccc21)NCc1ccco1 | 22.9 µM | 32.8% | 33.8% | 30.1% | 22.9 µM (≈ 6.25 µg/mL) | 22.9 µM | – | –
2 | O=C(Cn1c(=O)oc2cc(Cl)ccc21)Nc1nc2ccc([N+](=O)[O-])cc2s1 | 7.72 µM | 12.5% | 14.2% | 48.6% | 30.9 µM (≈ 12.5 µg/mL) | 7.72 µM | – | –
3 | O=C(Cn1c(=O)oc2ccccc21)Nc1nc2ccccc2s1 | 9.6 µM | 43.5% | 59.6% | 42.1% | 19.2 µM (≈ 6.25 µg/mL) | 9.6 µM | – | –
4 | O=C(Cn1c(=O)oc2cc([N+](=O)[O-])ccc21)Nc1ccccc1 | 9.97 µM | 18% | 26.4% | 46.1% | 79.8 µM (≈ 25 µg/mL) | 19.9 µM | – | –
5 | O=C(Cn1c(=O)oc2cc([N+](=O)[O-])ccc21)Nc1cc(C(F)(F)F)ccc1Cl | 30.1 µM | 12.8% | 31.6% | 32.2% | 60.1 µM (≈ 25 µg/mL) | 15 µM | – | –
6 | O=C(Cn1c(=O)oc2ccccc21)Nc1ccccc1 | 23.3 µM | 35.1% | 39.8% | 32.4% | 46.6 µM (≈ 12.5 µg/mL) | 23.3 µM | – | –
7 | CC[C@@H](CO)NCCN[C@@H](CC)CO [ETHAMBUTOL] | – | – | – | – | 7.64 µM (≈ 1.56 µg/mL) | – | – | –
8 | O=C(Cn1c(=O)oc2cc([N+](=O)[O-])ccc21)Nc1ncc([N+](=O)[O-])s1 | 8.55 µM | 20.2% | 43.8% | 82.4% | 17.1 µM (≈ 6.25 µg/mL) | 8.55 µM | 1.9 °C | 5.12 µM
9 | O=C(Cn1c(=O)oc2cc([N+](=O)[O-])ccc21)Nc1nc2ccccc2s1 | 33.8 µM | 22.7% | 56.1% | 60.8% | 33.8 µM (≈ 12.5 µg/mL) | 33.8 µM | – | 7.62 µM
10 | O=C(Cn1c(=O)oc2cc(Cl)ccc21)NCc1cccs1 | 9.64 µM | 20.3% | 53.6% | 45.6% | 38.7 µM (≈ 12.5 µg/mL) | 9.64 µM | – | –
11 | O=C(Cn1c(=O)oc2ccccc21)NCc1cccs1 | 5.41 µM | 23.4% | 49.1% | 26.1% | 21.7 µM (≈ 6.25 µg/mL) | 10.8 µM | – | –
12 | O=C(Cn1c(=O)oc2ccccc21)Nc1cc(Cl)ccc1Cl | – | – | – | 19.5% | – | – | – | 22.1 µM
13 | NNC(=O)c1ccncc1 [ISONIAZID] | – | – | – | – | 0.72 µM (≈ 0.0987 µg/mL) | – | – | –
14 | CO[C@H]1/C=C/O[C@@]2(C)Oc3c(C)c(O)c4c(O)c(c(/C=N/N5CCN(C)CC5)c(O)c4c3C2=O)NC(=O)/C(C)=C\C=C\[C@H](C)[C@H](O)[C@@H](C)[C@@H](O)[C@@H](C)[C@H](OC(C)=O)[C@@H]1C [RIFAMPIN] | – | – | – | – | 0.15 µM (≈ 0.123 µg/mL) | – | – | –
15 | O=C(Cn1c(=O)oc2cc(Cl)ccc21)Nc1ncc([N+](=O)[O-])s1 | 17.6 µM | 14.3% | 50.6% | 72.6% | 17.6 µM (≈ 6.25 µg/mL) | 8.81 µM | – | 6.82 µM
16 | O=C(Cn1c(=O)oc2ccccc21)Nc1ccccn1 | 9.28 µM | 20.2% | 28.4% | 26.1% | 46.4 µM (≈ 12.5 µg/mL) | 4.64 µM | – | –
17 | O=C(Cn1c(=O)oc2cc([N+](=O)[O-])ccc21)Nc1ccccn1 | 9.94 µM | 38.6% | 47.3% | 15.6% | 39.8 µM (≈ 12.5 µg/mL) | 19.9 µM | – | –

Row | Compound | MIC [1] | cytotoxicity at 72 h, 50 µM [2] | cytotoxicity at 72 h, 100 µM [3] | inhibition [4] | MIC [5] | MIC [6] | Tm [7] | IC50 [8]
18 | O=C(Cn1c(=O)oc2cc(Cl)ccc21)NCc1ccccn1 | 4.91 µM | 36.1% | 40% | 43.1% | 39.3 µM (≈ 12.5 µg/mL) | 4.91 µM | – | –
19 | O=C(Cn1c(=O)oc2ccccc21)Nc1cccc(Cl)c1 | – | – | – | 17% | – | – | – | > 25 µM
20 | O=C(Cn1c(=O)oc2cc([N+](=O)[O-])ccc21)Nc1nc2ccc([N+](=O)[O-])cc2s1 | 3.75 µM | 14.8% | 39% | 51.7% | 15 µM (≈ 6.25 µg/mL) | 3.75 µM | – | –
21 | O=C(Cn1c(=O)oc2cc(Cl)ccc21)Nc1ccccc1 | 41.3 µM | 15.8% | 20.2% | 28.2% | 82.6 µM (≈ 25 µg/mL) | 20.6 µM | – | –
22 | O=C(Cn1c(=O)oc2ccccc21)Nc1nc2ccc([N+](=O)[O-])cc2s1 | 4.21 µM | 12.4% | 19.2% | 45.1% | 33.8 µM (≈ 12.5 µg/mL) | 8.43 µM | – | –
23 | CC1COc2c(N3CCN(C)CC3)c(F)cc3c(=O)c(C(=O)O)cn1c23 (stereo not drawn) [OFLOXACIN] | – | – | – | – | 2.16 µM (≈ 0.781 µg/mL) | – | – | –
24 | O=C(Cn1c(=O)oc2cc([N+](=O)[O-])ccc21)NCc1ccccn1 | 9.51 µM | 21.8% | 33.4% | 68.1% | 76.2 µM (≈ 25 µg/mL) | 38.1 µM | – | 8.23 µM
25 | O=C(Cn1c(=O)oc2ccccc21)Nc1cc(C(F)(F)F)ccc1Cl | 16.9 µM | 12.3% | 15.4% | 26.8% | 67.4 µM (≈ 25 µg/mL) | 33.7 µM | – | –
26 | O=C(Cn1c(=O)oc2cc(Cl)ccc21)Nc1ccccn1 | 10.3 µM | 33% | 43.7% | 51.6% | 82.3 µM (≈ 25 µg/mL) | 10.3 µM | – | –
27 | O=C(Cn1c(=O)oc2cc([N+](=O)[O-])ccc21)NCc1cccs1 | 18.8 µM | 36.5% | 41% | 35.7% | 18.8 µM (≈ 6.25 µg/mL) | 18.8 µM | – | –
28 | O=C(Cn1c(=O)oc2cc([N+](=O)[O-])ccc21)NCc1ccco1 | 39.4 µM | 26.8% | 60.1% | 36.9% | 78.8 µM (≈ 25 µg/mL) | 39.4 µM | – | –
29 | O=C(Cn1c(=O)oc2ccccc21)NCc1ccccn1 | 44.1 µM | 37.3% | 38.7% | 42.2% | 88.2 µM (≈ 25 µg/mL) | 22.1 µM | – | –
30 | O=C(Cn1c(=O)oc2ccccc21)Nc1ncc([N+](=O)[O-])s1 | 19.5 µM | 25% | 44.6% | 48.1% | 78 µM (≈ 25 µg/mL) | 39 µM | – | –
31 | O=C(Cn1c(=O)oc2cc(Cl)ccc21)Nc1cc(C(F)(F)F)ccc1Cl | 15.4 µM | 1.61% | 12.1% | 40.1% | 61.7 µM (≈ 25 µg/mL) | 15.4 µM | – | –
32 | O=C(Cn1c(=O)oc2cc(Cl)ccc21)NCc1ccco1 | 10.2 µM | 27.8% | 50.3% | 47.5% | 40.8 µM (≈ 12.5 µg/mL) | 20.4 µM | – | –
33 | O=C(Cn1c(=O)oc2cc(Cl)ccc21)Nc1nc2ccccc2s1 | 17.4 µM | 38.7% | 52.5% | 58.2% | 17.4 µM (≈ 6.25 µg/mL) | 8.68 µM | – | 8.9 µM
34 | O=C(Cn1c(=O)oc2ccccc21)Nc1ccc(Cl)c(Cl)c1 | – | – | – | 16.5% | – | – | – | > 25 µM
